Measurements published in the RNAGym collection of RNA variant scans (doi:10.1126/science.aae0568).
Fewer inactive variants are shown than the library holds.

B1: tRNA (parent)
chain: GUUCCGUUGGCGUAAUGGUAACGCGUCUCCCUCCUAAGGAGAAGACUGCGGGUUCGAGUCCCGUACGGAACG

Variants of: B1
Assay: yeast fitness relative to wild type (ratio to wild type); higher = fitter; tRNA-Arg(CCU), competitive growth, 37 C, YPD
Method in brief: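 Amplicons of the tRNA-Arg(CCU) gene were sequenced, 100-nucleotide paired-end, from the start population and from each end population of a pooled yeast competition. The competition, in six parallel replicates, lasted 24 hours in YPD at 37°C. Fitness relative to wild type was calculated from changes in genotype frequencies. Genotypes had to have ≥ 100 starting reads, and estimates < 0.5 were set to 0.5.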

Variant | yeast fitness
C11A U19C U26C A40U G44C C46U U64G | 0.514
C11A U19G A36G U53C U54C A69C | ≤ 0.5
C11G A21G G38C G41C C55A A65C | 0.525
C11A C31U A70U | 0.629
C11A G25C C46U G50A | ≤ 0.5
C11A U16C U32G C49U G56A A65C | ≤ 0.5
C11A C27U G56C | ≤ 0.5
C11A U13C C27A C60G A65G | ≤ 0.5
C11G A14U A43U G52A G68C A69G | 0.636
C11G A15C U47G | ≤ 0.5
C11A G12A A20C C29U | ≤ 0.5
C11A G41A A57C | ≤ 0.5
C11A U16A C30G G44C C61A | ≤ 0.5
C11A U13A C29A G48A C66U | ≤ 0.5
C11A C31A U53A | ≤ 0.5
C11G A15U C34A A42C G48A C55U | ≤ 0.5
C11A C61U A65G G67C | ≤ 0.5
C11G A15G U28G C29U C33G C46G A57C | ≤ 0.5
C11A U16A | 0.58
C11A U19A C29A U32A U54C C55G C60G A65G | ≤ 0.5
C11A C29G A57G C66A | ≤ 0.5
C11G A20C A42C A57U | ≤ 0.5
C11A U16C U28C U32G C49G C55A | ≤ 0.5
C11A U19G A36G U54C A69C | 0.54

Variant | yeast fitness
C11A C31G C34G C46G U59A G63A | ≤ 0.5
C11A G12C C33U A43C | ≤ 0.5
C11A C27G G68A | ≤ 0.5
C11A U19A C29A U32A U54C C55G C60G | ≤ 0.5
C11G A21C C22G C30G A45U | 0.558
C11A G25C U28A A40U | 0.752
C11A U16C G18C A45C U59A | ≤ 0.5
C11A U16C G18C A45C A57C C62U | ≤ 0.5
C11A U19A C27U A42U A45C C55U A69C | ≤ 0.5
C11G A15U C24G A40G C61A | ≤ 0.5
C11A U13A A14U G23C A69U | ≤ 0.5
C11A U47C C62A | ≤ 0.5
C11A U16C U32G | 0.523
C11A U13G C55A | 0.659
C11A C49G | 0.782
C11A C49U | 0.658
C11A G38A A40U G50C C60G A70G | ≤ 0.5
C11A G23A A43U | ≤ 0.5
C11A G18C C27G | 0.64
C11G A14G G17A G48C C62U C66G A70G | ≤ 0.5
C11A C31U A65U | ≤ 0.5
C11A U19C | 0.706
C11A C61G A65C | 0.567
C11A G41C | 0.714

Variant | yeast fitness
C11G A20U C24A G25C A43U | ≤ 0.5
C11A G50C C60U A70C | ≤ 0.5
C11A C29U A43C | 0.599
C11G A14C A57C C61A A69C | 0.581
C11A U32A C33U C66A | ≤ 0.5
C11A U16C U32G C49G C55A C66G A70C | ≤ 0.5
C11A C30U A43C G67U | ≤ 0.5
C11A G25C C29U C49U | ≤ 0.5
C11A C31U A69C A70G | ≤ 0.5
C11G A15U C31A G58C A70C | ≤ 0.5
C11G A15G C33G A37G | ≤ 0.5
C11A G18A A36U G41C C55U U64C | ≤ 0.5
C11A U16G U53G | ≤ 0.5
C11A G18A C31U A69C | 0.605
C11A C27U C33U U35C C62U A65G | ≤ 0.5
C11A U54C A57U | 0.565
C11G A15C C29U G41C G52A | ≤ 0.5
C11A U32A C33U U47A G63A | ≤ 0.5
C11A C33G A43C G68A A70G | ≤ 0.5
C11A U16C G18C A45C A57U U59C | ≤ 0.5
C11A U13A A42U G50A C55A | ≤ 0.5
C11A C30G G48C | ≤ 0.5
C11G A20C C24U A36C C66U G67A | ≤ 0.5
C11G A20U G56A C60U | 0.678

Variant | yeast fitness
C11A G25C C29U A43U A65C A70U | ≤ 0.5
C11G A15G A21G A37G A57U C60U C62G | ≤ 0.5
C11A C61U | 0.621
C11A C61A | 0.613
C11G A20U G38C G50A | 0.569
C11A U32A C33U U47A | ≤ 0.5
C11A U13A C31G | 0.608
C11G A15C C24U A43U G68A | ≤ 0.5
C11A U16C G18C A45C A57C G67A G68C | ≤ 0.5
C11G A21G C29G A40C U54A | ≤ 0.5
C11A U28G G44C | 0.602
C11G A20G C24U C31G | ≤ 0.5
C11G A14G C27A G38A A65C | ≤ 0.5
C11A G18A C31U | 0.535
C11A G51A U59A | ≤ 0.5
C11A U47C G52C | ≤ 0.5
C11A G67A | 0.555
C11A G67C | 0.574
C11A U28G C34U | ≤ 0.5
C11A U16C U32G C49G C55A | 0.546
C11A G18C | ≤ 0.5
C11A C27U G44U U64G A65G | 0.593
C11G A21C U26A C34U | ≤ 0.5
C11A U26C C29G C31U G52C C55A U59G | ≤ 0.5

Variant | yeast fitness
C11A C30U C49G G50A U64A | ≤ 0.5
C11A C29A U32C C66U | ≤ 0.5
C11A U32A C34A A65C | ≤ 0.5
C11G A20U C30G C49G U53G | 0.571
C11G A14G A37G G44A G63A | 0.55
C11G A20U C30G C34A A43C A69C | 0.76
C11A U13C A14G G44C C46A C49G | ≤ 0.5
C11A U16G C33U | ≤ 0.5
C11A G52C C61G | 0.618
C11A C34A G58C | ≤ 0.5
C11G A15G C33G G52C A69C | ≤ 0.5
C11A U19A G52A | ≤ 0.5
C11G A20C C55A G67C | ≤ 0.5
C11A C31U C62A | ≤ 0.5
C11A C31U C62U | 0.544
C11A C49A C61G | 0.53
C11A C61G A65C A70C | ≤ 0.5
C11A C30G C31U U32C G52A | 0.566
C11A C31U G56A G58C | 0.595
C11A G18A G68A | ≤ 0.5
C11G A15G C22A A37U A65C C66G | ≤ 0.5
C11A U35G C46A C49U C60U | ≤ 0.5
C11A C29G A57G | ≤ 0.5
C11A C46U C62A A65C | ≤ 0.5

Variant | yeast fitness
C11A C60A | ≤ 0.5
C11G A21G C31G A42G | ≤ 0.5
C11G A15G U26A U32A G38A A40C G58A | ≤ 0.5
C11A C34U | 0.552
C11G A15C G41A C49G | ≤ 0.5
C11A C30U C49A | ≤ 0.5
C11G A15G A45C C46A A65C | ≤ 0.5
C11G A20G C62A | ≤ 0.5
C11A C27G | 0.589
C11A C29G U54A | 0.69
C11A G18C C27A G48A U54C | 0.76
C11A C31A G51C | ≤ 0.5
C11A G12A G48A G50A | ≤ 0.5
C11G A14G G63A C66U | ≤ 0.5
C11G A15U C34A A42C G48A | 0.619
C11G A14C C30G A45G A57G | ≤ 0.5
C11A G18A C27U C34G A42C | ≤ 0.5
C11G A14U A42U | 0.638
C11A G23C G52C | 0.57
C11A U19G C49A | ≤ 0.5
C11A C31G C60U | ≤ 0.5
C11A C27G U35A A43U U54C A65G G68A | ≤ 0.5
C11A U19A A42U A45C U47C C55U A69C | ≤ 0.5
C11G A14U G17A A36G G41A | 0.582

Variant | yeast fitness
C11A C62A A70U | ≤ 0.5
C11A C34A G44C A70U | ≤ 0.5
C11G A20C A45G A70U | ≤ 0.5
C11A C29A A57G A65C | ≤ 0.5
C11A C27U A36G C49A | ≤ 0.5
C11G A20C C24U A36C U47A C66U | ≤ 0.5
C11A U16C U32G U64G | ≤ 0.5
C11A U35A G52A | ≤ 0.5
C11A G41A A45U G56C | ≤ 0.5
C11A U13A A42U C55A | ≤ 0.5
C11A G25C C29U C62A | ≤ 0.5
C11A C31A G68C | ≤ 0.5
C11A G25C A57U | 0.513
C11A C34G A43G C46G | 0.708
C11A C33G C34G C61A | ≤ 0.5
C11G A21G G44C C61A C62U C66U | ≤ 0.5
C11A U19A U47C C55A C61U | ≤ 0.5
C11A G51A A65U | ≤ 0.5
C11A C33U C60G | 0.531
C11A C27G C55A C61G | ≤ 0.5
C11A U28G C33A A45G A65U | ≤ 0.5
C11A C27A G67A | 0.626
C11A C62G A69U | ≤ 0.5
